Source: ChEMBL document CHEMBL1148738, “Design, synthesis, and in vitro evaluation of carbamate derivatives of 2-benzoxazolyl- and 2-benzothiazolyl-(3-hydroxyphenyl)-methanones as novel fatty acid amide hydrolase inhibitors” (J Med Chem, 2007)
Active and inactive are the calls of the source. The calls are words filed in the database; no cut-off is given here.

Experiments:
[1] = organism: Rattus norvegicus; test: Inhibition of MAGL in Wistar rat cerebellar membrane at 100 uM; assay type: cell membranes; conditions: Cerebellum
How it was run: (§1)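 Cerebellar membranes from 4-week-old male Wistar rats. Preincubation 30 min at 25 °C: 10 µg protein, 44 mM Tris-HCl pH 7.4, 0.9 mM EDTA, 0.5% BSA, 1.25% DMSO. Incubation 90 min at 25 °C: 5 µg protein, 54 mM Tris-HCl, 1.1 mM EDTA, 100 mM NaCl, 5 mM MgCl2, 0.5% BSA, 50 µM 2-AG. Samples at 0 and 90 min stopped with acidified acetonitrile (pH 3.0). 2-AG and arachidonic acid quantified by HPLC-UV at 211 nm from peak areas.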

[2] = biological target: T1, Fatty-acid amide hydrolase 1 (Rattus norvegicus) (UniProt P97612); test: Inhibition of FAAH activity in Wistar rat brain assessed as remaining enzyme activity at 10 uM; values are per cent of control
T1 sequence (whole entry): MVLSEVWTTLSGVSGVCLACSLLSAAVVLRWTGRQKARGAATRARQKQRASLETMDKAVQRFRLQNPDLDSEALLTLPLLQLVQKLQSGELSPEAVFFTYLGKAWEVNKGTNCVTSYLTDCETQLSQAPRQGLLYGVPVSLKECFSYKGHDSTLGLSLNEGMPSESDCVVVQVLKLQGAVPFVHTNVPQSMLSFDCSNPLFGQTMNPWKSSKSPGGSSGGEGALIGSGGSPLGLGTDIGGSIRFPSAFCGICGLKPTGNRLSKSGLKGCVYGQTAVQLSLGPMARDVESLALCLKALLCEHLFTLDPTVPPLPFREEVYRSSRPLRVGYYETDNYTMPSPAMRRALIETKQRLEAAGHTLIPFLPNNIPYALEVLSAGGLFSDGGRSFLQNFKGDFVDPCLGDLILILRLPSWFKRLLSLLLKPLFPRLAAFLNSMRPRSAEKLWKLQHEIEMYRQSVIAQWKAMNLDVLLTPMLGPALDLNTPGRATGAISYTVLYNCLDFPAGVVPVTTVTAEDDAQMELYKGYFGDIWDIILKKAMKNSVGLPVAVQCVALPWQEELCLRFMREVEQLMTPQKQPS

[3] = biological target: T2, Fatty-acid amide hydrolase 1 (Rattus norvegicus, UniProt P97612); test: Inhibition of FAAH activity in Wistar rat brain
T2 sequence (P97612 whole entry): T1 sequence (whole entry)
How it was run: (§2)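 Enzyme source: supernatant (10 000 g, 20 min, 4 °C) of whole-brain-minus-cerebellum homogenate from 8-week-old male Wistar rats in 0.1 M potassium phosphate pH 7.4. Compound (in DMSO, final max 5%) preincubated 10 min with 18 µg protein. Substrate: [ethanolamine 1-³H]arachidonoylethanolamide, with 0.5% fatty-acid-free BSA, 10 min at 37 °C. Stopped with ethyl acetate. Aqueous [³H]ethanolamine counted by liquid scintillation.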

[4] = organism: Rattus norvegicus; test: Inhibition of MAGL in Wistar rat cerebellar membrane assessed as remaining enzyme activity at 100 uM; values are per cent of control; conditions: Cerebellum
[5] = Inhibition of MAGL in Wistar rat cerebellar membrane; assay type: cell membranes, Cerebellum; how it was run: as §1
[6] = organism: Rattus norvegicus; test: Inhibition of MAGL in Wistar rat cerebellar membrane assessed as remaining enzyme activity at 1 mM; values are per cent of control; conditions: Cerebellum
[7] = biological target: T1, Fatty-acid amide hydrolase 1 (Rattus norvegicus); test: Inhibition of FAAH activity in Wistar rat brain at 10 uM; how it was run: as §2

Row | IC50 [3] [nM] | residual activity [4] [%] | Structure (SMILES) | also measured
1 |  |  | O=C(Nc1cccc(C(=O)c2nc3ccccc3o2)c1)NC1CCCC1 | Activity [1]: inactive; residual activity [2]: 94%
2 | 47 | 83 | O=C(NC1CCCCC1)Oc1cccc(C(=O)c2nc3ccccc3o2)c1 | 
3 | 32 |  | Cc1cccc(CNC(=O)Oc2cccc(C(=O)c3nc4ccccc4o3)c2)c1 | IC50 [5]: 16000 nM; residual activity [6]: 11%
4 | 109 | 57 | CCCNC(=O)Oc1cccc(C(=O)c2nc3ccccc3o2)c1 | 
5 | 47 | 71 | O=C(NC1CCCC1)Oc1cccc(C(=O)c2nc3ccccc3s2)c1 | 
6 | 137 |  | Cc1ccccc1CNC(=O)Oc1ccc(C(=O)c2nc3ccccc3o2)cc1 | IC50 [5]: 25000 nM; residual activity [6]: 11%
7 | 56 | 79 | O=C(NC1CCCCC1)Oc1cccc(C(=O)c2nc3ccccc3s2)c1 | 
8 | 38 |  | Cc1cccc(CNC(=O)Oc2cccc(C(=O)c3nc4ccccc4s3)c2)c1 | IC50 [5]: 23000 nM; residual activity [6]: 11%
9 |  |  | O=C(c1cccc(OCc2ccccc2)c1)c1nc2ccccc2s1 | Activity [7]: inactive; inhibition [1]: inactive
10 | 103 | 76 | CCCCNC(=O)Oc1cccc(C(=O)c2nc3ccccc3s2)c1 | 
11 | 379 | 75 | CCNC(=O)Oc1cccc(C(=O)c2nc3ccccc3o2)c1 | 
12 |  |  | O=C(c1cccc(OC(=O)C2CCCC2)c1)c1nc2ccccc2o1 | Activity [1]: inactive; residual activity [2]: 88%
13 | 121 | 75 | O=C(NCc1ccccc1)Oc1cccc(C(=O)c2nc3ccccc3s2)c1 | 
14 | 288 |  | O=C(NC1CCCC1)Oc1ccc(C(=O)c2nc3ccccc3o2)cc1 | IC50 [5]: 14000 nM
15 |  |  | O=C(c1cccc(NC(=O)C2CCCC2)c1)c1nc2ccccc2o1 | Activity [1]: inactive; residual activity [2]: 95%
16 | 143 | 70 | CCCNC(=O)Oc1cccc(C(=O)c2nc3ccccc3s2)c1 | 
17 | 54 | 59 | CCCCNC(=O)Oc1cccc(C(=O)c2nc3ccccc3o2)c1 | 
18 | 238 | 80 | CCNC(=O)Oc1cccc(C(=O)c2nc3ccccc3s2)c1 | 
19 |  |  | O=C(Nc1cccc(C(=O)c2nc3ccccc3o2)c1)OC1CCCC1 | Activity [1]: inactive; residual activity [2]: 95%
20 | 28 | 54 | O=C(NC1CCCC1)Oc1cccc(C(=O)c2nc3ccccc3o2)c1 | 
21 |  |  | O=C(c1cccc(OCc2ccccc2)c1)c1nc2ccccc2o1 | Activity [7]: inactive; Activity [1]: inactive
22 | 152 | 57 | O=C(NCc1ccccc1)Oc1cccc(C(=O)c2nc3ccccc3o2)c1 | 
